Test results from ChEMBL document CHEMBL1165967, “Synthesis and biological evaluation of pyrimidine analogs of antimycobacterial purines” (Bioorg Med Chem, 2010).
Values after ≈ are worked out from the molar mass of the structure shown.

Assays:
[1] = test system: Mycobacterium tuberculosis; assay: Antimycobacterial activity against Mycobacterium tuberculosis H37Rv by twofold dilution method; format: functional, organism-based
Method in brief: (§1)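 M. tuberculosis H37Rv (ATCC 27294) grown in BACTEC 12B medium, tested by Microplate Alamar Blue Assay across 10 twofold dilutions from 100 to 0.19 µg/mL. IC90 and IC50 taken from dose–response curve fitting.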

Vero = assay: Cytotoxicity against african green monkey Vero cells after 72 hrs by MTT assay; format: cell-based; conditions: Chlorocebus sabaeus
Method in brief: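 VERO cell cytotoxicity screen: cells exposed to compound for 72 h, viability read by MTT (CellTiter 96 non-radioactive proliferation reagent); EC50 obtained by curve fitting of the dose–response.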

[2] = Chemical stability in CD3OD solution assessed as cyclization after 25 days; format: physicochemical; conditions: read-out: Activity
[3] = Chemical stability in DMSO-d6 solution assessed as cyclization after 25 days; format: physicochemical; conditions: 600 h
[4] = test system: Mycobacterium tuberculosis; assay: Antimycobacterial activity against Mycobacterium tuberculosis H37Rv at 6.25 ug/mL by twofold dilution method; format: functional
[5] = Chemical stability in DMSO-d6/D2O solution assessed as cyclization after 25 days; format: physicochemical; conditions: for Stability: 600 h
[6] = Solubility in DMSO-d6/D2O solution; format: physicochemical
[7] = Solubility in CD3OD solution; format: physicochemical
[8] = test system: Mycobacterium tuberculosis; assay: Antimycobacterial activity against Mycobacterium tuberculosis; format: functional, organism-based; method in brief: as §1

Question: With `COc1ccc(CNc2ncnc(-c3ccco3)c2NC=O)cc1` as the compound, how does the IC50 [1] read?
Answer: The IC50 was 0.22 µg/mL (≈ 0.678 µM).

Question: What about the IC90 [1] of the same compound?
Answer: The IC90 was 0.56 µg/mL (≈ 1.73 µM).

Question: And the IC50 (Vero)?
Answer: The IC50 was greater than 40 µg/mL.

Question: What about the degraded at 600 h [2] of the same compound?
Answer: Its degraded at 600 h is 90%.

Question: What about the Stability [3] of the same compound?
Answer: The Stability was “Stable”.

Question: With `COc1ccc(CNc2nc([N+](=O)[O-])nc(-c3ccco3)c2NC=O)cc1` as the compound, how does the IC50 [1] read?
Answer: Its IC50 is 0.59 µg/mL (≈ 1.6 µM).

Question: And the IC90 [1]?
Answer: Its IC90 is 1.1 µg/mL (≈ 2.98 µM).

Question: What about the IC50 (Vero) of the same compound?
Answer: The IC50 was greater than 40 µg/mL.

Question: For `COc1ccc(CNc2ncnc(-c3ccco3)c2[N+](=O)[O-])cc1`, which IC50 [1] is on record?
Answer: The IC50 was 13 µg/mL (≈ 39.8 µM).

Question: What about the IC90 [1] of the same compound?
Answer: Its IC90 is 21 µg/mL (≈ 64.4 µM).

Question: With `COc1ccc(CN(C=O)c2c(-c3ccco3)nc[nH]c2=O)cc1` as the compound, how does the IC50 [1] read?
Answer: Its IC50 is 68 µg/mL (≈ 209 µM).

Question: What about the IC90 [1] of the same compound?
Answer: Its IC90 is 92 µg/mL (≈ 283 µM).

Question: With `COc1ccc(CNc2ncnc(-c3ccco3)c2N)cc1` as the compound, how does the inhibition at 6.25 µg/mL [4] read?
Answer: The inhibition at 6.25 µg/mL was 0%.

Question: For `COc1ccc(CNc2nc(F)nc(-c3ccco3)c2NC=O)cc1`, which IC50 [1] is on record?
Answer: Its IC50 is less than 0.2 µg/mL.

Question: What about the IC90 [1] of the same compound?
Answer: The IC90 was less than 0.2 µg/mL.

Question: What about the IC50 (Vero) of the same compound?
Answer: The IC50 was greater than 40 µg/mL.

Question: And the Stability [5]?
Answer: The Stability was “Stable”.

Question: What about the Stability [3] of the same compound?
Answer: Its Stability is “Stable”.

Question: For `COc1ccc(Cn2cnc(-c3cncnc3-c3ccco3)c2)cc1`, which IC50 [1] is on record?
Answer: The IC50 was 62 µg/mL (≈ 187 µM).

Question: What about the IC90 [1] of the same compound?
Answer: Its IC90 is 82 µg/mL (≈ 247 µM).

Question: For `CCNc1c(NCc2ccc(OC)cc2)ncnc1-c1ccco1`, which IC50 [1] is on record?
Answer: Its IC50 is 36 µg/mL (≈ 111 µM).

Question: And the IC90 [1]?
Answer: The IC90 was 46 µg/mL (≈ 142 µM).

Question: For `COc1ccc(CNc2cc(-c3ccco3)ncn2)cc1`, which inhibition at 6.25 µg/mL [4] is on record?
Answer: Its inhibition at 6.25 µg/mL is 0%.

Question: Which results are given for `COc1ccc(Cn2cncc2-c2cc(-c3ccco3)ncn2)cc1`?
Answer: IC50 [1]: 9.8 µg/mL (≈ 29.5 µM); IC90 [1]: 14 µg/mL (≈ 42.1 µM)

Question: What does the source list for `NCC[C@H](O)C(=O)N[C@@H]1C[C@H](N)[C@@H](O[C@H]2O[C@H](CN)[C@@H](O)[C@H](O)[C@H]2O)[C@H](O)[C@H]1O[C@H]1O[C@H](CO)[C@@H](O)[C@H](N)[C@H]1O.O=S(=O)(O)O`?
Answer: IC50 [1]: 0.07 µg/mL; IC90 [1]: 0.13 µg/mL

Question: Which results are given for `COc1ccc(CNc2nc(OC)nc(-c3ccco3)c2NC=O)cc1`?
Answer: IC50 [1]: 0.53 µg/mL (≈ 1.5 µM); IC90 [1]: 1.5 µg/mL (≈ 4.23 µM); IC50 (Vero): > 40 µg/mL; Stability [5]: Stable; degraded at 600 h [2]: 12%; Stability [3]: Stable

Question: What does the source list for `COc1ccc(COc2cc(-c3ccco3)ncn2)cc1`?
Answer: IC50 [1]: > 100 µg/mL; IC90 [1]: > 100 µg/mL

Question: Which IC50 [1] does the source give for `COc1ccc(CNc2ncnc(-c3ccco3)c2N(C)C)cc1` here?
Answer: Its IC50 is 17 µg/mL (≈ 52.4 µM).

Question: What about the IC90 [1] of the same compound?
Answer: Its IC90 is greater than 100 µg/mL.

Question: What does the source list for `CNc1c(NCc2ccc(OC)cc2)ncnc1-c1ccco1`?
Answer: IC50 [1]: 9 µg/mL (≈ 29 µM); IC90 [1]: 15 µg/mL (≈ 48.3 µM)

Question: For `COc1ccc(CN(C)c2ncnc(-c3ccco3)c2NC=O)cc1`, which IC50 [1] is on record?
Answer: Its IC50 is greater than 100 µg/mL.

Question: What about the IC90 [1] of the same compound?
Answer: The IC90 was greater than 100 µg/mL.

Question: With `COc1ccc(CN(C)c2cc(-c3ccco3)ncn2)cc1` as the compound, how does the IC50 [1] read?
Answer: The IC50 was 5.5 µg/mL (≈ 18.6 µM).

Question: And the IC90 [1]?
Answer: The IC90 was 7.1 µg/mL (≈ 24 µM).

Question: What about the solubility [6] of the same compound?
Answer: Its solubility is “Insoluble”.

Question: What about the solubility [7] of the same compound?
Answer: Its solubility is “Insoluble”.

Question: What does the source list for `COc1ccc(CN(C)c2ncnc(-c3ccco3)c2N)cc1`?
Answer: IC50 [1]: 9.4 µg/mL (≈ 30.3 µM); IC90 [1]: 17 µg/mL (≈ 54.8 µM)

Question: With `COc1ccc(CNc2nc(Cl)nc(-c3ccco3)c2NC=O)cc1` as the compound, how does the IC50 [1] read?
Answer: Its IC50 is less than 0.2 µg/mL.

Question: And the IC90 [1]?
Answer: The IC90 was 0.2 µg/mL (≈ 0.557 µM).

Question: What about the IC50 (Vero) of the same compound?
Answer: The IC50 was greater than 40 µg/mL.

Question: And the Stability [5]?
Answer: Its Stability is “Stable”.

Question: What about the degraded at 600 h [2] of the same compound?
Answer: Its degraded at 600 h is 12%.

Question: What about the Stability [3] of the same compound?
Answer: The Stability was “Stable”.

Question: Which results are given for `COc1ccc(CNc2nc(C)nc(-c3ccco3)c2NC=O)cc1`?
Answer: IC50 [1]: < 0.2 µg/mL; IC90 [1]: 0.33 µg/mL (≈ 0.975 µM); IC50 (Vero): > 40 µg/mL; degraded at 600 h ([5]; DMSO-d6/D2O solution, read-out: Activity): 40%; degraded at 600 h [2]: 90%; Stability [3]: Stable

Question: Which results are given for `COc1ccc(COc2ncnc(-c3ccco3)c2[N+](=O)[O-])cc1`?
Answer: IC50 [1]: > 50 µg/mL; IC90 [1]: > 50 µg/mL

Question: For `COc1ccc(Cn2cnc3c(-c4ccco4)ncnc32)cc1`, which IC50 [8] is on record?
Answer: Its IC50 is less than 0.2 µg/mL.

Question: With `COc1ccc(CNc2nc(N(C)C)nc(-c3ccco3)c2NC=O)cc1` as the compound, how does the IC50 [1] read?
Answer: The IC50 was 11 µg/mL (≈ 29.9 µM).

Question: What about the IC90 [1] of the same compound?
Answer: The IC90 was 26 µg/mL (≈ 70.8 µM).

Question: What about the Stability [5] of the same compound?
Answer: The Stability was “Stable”.

Question: And the degraded at 600 h [2]?
Answer: The degraded at 600 h was 12%.

Question: What about the Stability [3] of the same compound?
Answer: The Stability was “Stable”.

Question: What does the source list for `COc1ccc(COc2cc(-c3ccco3)nc(Cl)n2)cc1`?
Answer: IC50 [1]: > 100 µg/mL; IC90 [1]: > 100 µg/mL

Question: With `COc1ccc(CNc2cc(-c3ccco3)nc(Cl)n2)cc1` as the compound, how does the IC50 [1] read?
Answer: The IC50 was greater than 100 µg/mL.

Question: And the IC90 [1]?
Answer: The IC90 was greater than 100 µg/mL.

Question: For `CCc1nc(NCc2ccc(OC)cc2)c(NC=O)c(-c2ccco2)n1`, which IC50 [1] is on record?
Answer: Its IC50 is 0.26 µg/mL (≈ 0.738 µM).

Question: And the IC90 [1]?
Answer: Its IC90 is 0.53 µg/mL (≈ 1.5 µM).

Question: And the IC50 (Vero)?
Answer: Its IC50 is greater than 40 µg/mL.

Question: And the degraded at 600 h [2]?
Answer: Its degraded at 600 h is 90%.

Question: And the Stability [3]?
Answer: Its Stability is “Stable”.

Question: With `COc1ccc(COc2ncnc(-c3ccco3)c2N)cc1` as the compound, how does the IC50 [1] read?
Answer: The IC50 was greater than 100 µg/mL.

Question: And the IC90 [1]?
Answer: Its IC90 is greater than 100 µg/mL.

Question: Which IC50 [1] does the source give for `COc1ccc(CN(C)c2ncnc(-c3ccco3)c2[N+](=O)[O-])cc1` here?
Answer: Its IC50 is 5.7 µg/mL (≈ 16.7 µM).

Question: And the IC90 [1]?
Answer: Its IC90 is 13 µg/mL (≈ 38.2 µM).

Question: For `COc1ccc(CN(C)c2cc(-c3ccco3)nc(Cl)n2)cc1`, which IC50 [1] is on record?
Answer: Its IC50 is 1.4 µg/mL (≈ 4.25 µM).

Question: And the IC90 [1]?
Answer: The IC90 was 3 µg/mL (≈ 9.1 µM).

Question: And the IC50 (Vero)?
Answer: The IC50 was 22 µg/mL (≈ 66.7 µM).

Question: Which results are given for `COc1ccc(COc2ncnc(-c3ccco3)c2NC=O)cc1`?
Answer: IC50 [1]: > 100 µg/mL; IC90 [1]: > 100 µg/mL

Question: Which IC90 [8] does the source give for `COc1ccc(Cn2cnc3c(-c4ccco4)nc(Cl)nc32)cc1` here?
Answer: Its IC90 is 0.82 µg/mL (≈ 2.41 µM).
